Screening results deposited in PubChem BioAssay by Johns Hopkins Ion Channel Center.
Only some compounds are listed: those with a hit (about 3.7% of all), similar ones and a draw of the others.
KCNQ1 block: blocks the human KCNQ1 potassium channel | 1.3% of 310,000 active | P51787 | B-score at 10 µM | AID 2642 | CHO-K1 KCNQ1, FluxOR thallium flux fluorescence; hits give high values;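 active = compounds whose thallium flux B-score, printed positive for inhibition, exceeds three library SD while starting fluorescence stays within three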;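 also: channel opened by potassium depolarization with thallium stimulus after 20 min compound exposure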
KCNQ1 pot: potentiators or activators of human KCNQ1 potassium channel | P51787 | CHO-K1 KCNQ1, thallium flux FluxOR fluorescence; hits give high values | B-score at 10 µM | 0.35% of 310,000 active | AID 2648;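 active = fluorescence ratio B-score, a plate-corrected score, at least three library SD, with initial intensity B-score within 5 SD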
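Material: CHO-K1 cells stably expressing KCNQ1. Medium: assay buffer for compound exposure, DMSO matched across wells. Reagent: K+/Tl+ depolarizing stimulus. Compound dosing: single-concentration screen. Times: 37 °C overnight plating, 90-min dark dye load, 20-min compound pretreatment. Technique: FluxOR Tl+ flux fluorescence.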
Kir21 block: blocks the mouse Kir2.1 inward-rectifier potassium channel. P35561. HEK293-Kir2.1, FluxOR thallium flux fluorescence; hits give low values. B-score at 10 µM. 0.85% of 310,000 active. AID 1672;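 active = fluorescence ratio B-score at or below minus 3 SD of library scores, with starting-brightness B-score within 2 SD, cut at about -4.2 in these data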;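 also: channel flux triggered by added potassium and thallium sulfate stimulus; B-score of peak minus minimum fluorescence over baseline after thallium stimulus; more negative B-score means stronger Kir2.1 block with less thallium influx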
KCNK9 block: inhibitors of human KCNK9 two-pore domain potassium channel; AID 488922; B-score at 10 µM; 1.2% of 310,000 active; HEK293 KCNK9, FluxOR thallium flux fluorescence; hits give low values;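 active = ratio B-score over 3 SD below the library mean, with starting fluorescence within 5 SD of its mean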;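 also: negative B-score means less thallium flux so channel inhibition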
Target sequence (Q9NPC2 whole entry, looked up, the tested form may be a part): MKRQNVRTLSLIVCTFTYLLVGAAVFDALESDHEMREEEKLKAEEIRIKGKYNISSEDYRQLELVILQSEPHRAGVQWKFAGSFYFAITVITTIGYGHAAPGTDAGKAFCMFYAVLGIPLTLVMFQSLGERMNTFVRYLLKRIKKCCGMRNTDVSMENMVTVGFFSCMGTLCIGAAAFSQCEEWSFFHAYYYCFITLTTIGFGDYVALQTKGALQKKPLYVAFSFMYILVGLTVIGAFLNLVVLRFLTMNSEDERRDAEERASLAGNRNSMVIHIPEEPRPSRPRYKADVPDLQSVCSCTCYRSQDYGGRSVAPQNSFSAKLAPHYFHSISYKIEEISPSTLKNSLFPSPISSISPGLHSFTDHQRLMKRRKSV
KCNK3 block: human KCNK3 channel inhibition, primary screen | O14649 | B-score at 10 µM | 0.84% of 340,000 active | AID 602410 | CHO-KCNK3 thallium flux, FluxOR fluorescence; hits give low values;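 active = B-score under library mean minus 4 SD, starting fluorescence ratio at most library mean plus 5 SD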;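 also: more negative B-score means stronger inhibition of thallium flux through KCNK3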
Target sequence (O14649 whole entry, looked up): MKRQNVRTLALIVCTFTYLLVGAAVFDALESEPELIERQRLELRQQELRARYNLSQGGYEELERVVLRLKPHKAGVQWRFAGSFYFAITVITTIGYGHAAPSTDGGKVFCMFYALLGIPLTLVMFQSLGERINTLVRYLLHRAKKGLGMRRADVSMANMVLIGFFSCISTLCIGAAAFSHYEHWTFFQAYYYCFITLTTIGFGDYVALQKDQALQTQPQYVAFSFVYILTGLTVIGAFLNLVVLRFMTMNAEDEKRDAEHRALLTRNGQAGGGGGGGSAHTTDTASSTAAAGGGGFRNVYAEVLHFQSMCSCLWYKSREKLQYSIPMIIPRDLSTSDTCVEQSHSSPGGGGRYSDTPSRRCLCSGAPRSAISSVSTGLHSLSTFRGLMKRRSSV
hERG protect: shields human hERG channel from block by proarrhythmic agents; CHO-hERG, FluxOR thallium flux, dofetilide IC70 present; activation (rescue from dofetilide block), less the hit threshold, % at 10 µM; 0.51% of 310,000 active;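 active = activation above the mean of controls blocked by dofetilide plus 5 SD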;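 also: thallium influx through hERG after potassium depolarization seen as dye fluorescence rise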
KCNK9 block conf: human KCNK9 inhibitor confirmation. inhibition, % at 10 µM. AID 492992. shares compounds with KCNK9 block. 43% of 4,900 active. HEK293 KCNK9 cells, FluxOR thallium flux fluorescence;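 active = thallium signal inhibited by more than 5 SD of the compound-free buffer control wells, on both duplicate plates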
Kir2-1 spec: selectivity of KCNK9 modulators against mouse Kir2.1 | shares compounds with KCNK9 block | Kir2.1 cells, FluxOR thallium flux fluorescence | inhibition, % at 10 µM | 4% of 4,900 active | AID 492993;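 active = thallium signal drop more than 5 SD beyond the mean of the no-compound control wells, seen in both duplicate plates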;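 also: signal is fluorescence rise after thallium addition divided by baseline fluorescence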
HEK293 Tl ctr: non-induced cell nonspecific activity of KCNK9 modulators; shares compounds with KCNK9 block; non-induced KCNK9-HEK293, FluxOR thallium flux; inhibition, % at 10 µM; 40% of 4,900 active;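 active = thallium signal drop beyond 5 SD of the untreated control mean, on both duplicate plates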
Large screens that a line does not name were inactive (follow-up assays come after a bar, where shown).

O=C(O)c1ccc(CSc2nc3ccccc3c(=O)n2-c2ccccc2)cc1	none
CN(C[C@H](Cc1ccccc1)N(C[C@@H](Cc1cccc2ccccc12)N(CCc1ccccc1)N=O)N=O)N=O	KCNK9 block -8.45 | KCNK9 block conf inactive | Kir2-1 spec inactive | HEK293 Tl ctr 38.5%
CC(C)N(Cc1ccccc1)C(=O)CCc1ccccc1	none | KCNK9 block conf inactive | Kir2-1 spec inactive | HEK293 Tl ctr inactive
C=CCOc1ccccc1CN1CCC(Cc2ccccc2)CC1	Kir21 block -4.3 | KCNK9 block conf inactive | Kir2-1 spec inactive | HEK293 Tl ctr inactive
CCOC(=O)Cn1c(S(=O)(=O)Cc2ccc(F)cc2)nc(-c2ccccc2)c1-c1ccccc1	KCNK9 block -9.1 | KCNK9 block conf 34% | Kir2-1 spec inactive | HEK293 Tl ctr 39%
CC1CCN(C(=O)c2ccc(N3CCOCC3)c([N+](=O)[O-])c2)CC1	none (no result: KCNQ1 block, KCNQ1 pot, Kir21 block, KCNK9 block, hERG protect)
CCOC(=O)C1(Cc2ccccc2)CCN(Cc2cccc3nccnc23)CC1	none | KCNK9 block conf inactive | Kir2-1 spec inactive | HEK293 Tl ctr inactive
O=C(NCCc1ccc(C(F)(F)F)cc1)C1CC(=O)N(Cc2ccccc2)C1 (stereo not drawn)	none (no result: KCNQ1 block, KCNQ1 pot, Kir21 block, KCNK9 block, hERG protect)
COc1cc(C(=O)N/N=C/c2ccc(OC)c(CN3CCN(c4ccc(F)cc4)CC3)c2)ccc1O	none | KCNK9 block conf inactive | Kir2-1 spec inactive | HEK293 Tl ctr inactive
Cc1c(C(=O)N(C)C2CCCCC2)sc2ncnc(N3CCN(c4ccccc4)CC3)c12	none | KCNK9 block conf inactive | Kir2-1 spec inactive | HEK293 Tl ctr inactive
O=C(NCc1cccs1)C1CC(=O)N(Cc2ccccc2)C1 (stereo not drawn)	none (no result: KCNQ1 block, KCNQ1 pot, Kir21 block, KCNK9 block, hERG protect)
Clc1ccc(CN2CCN(c3ncnc4scc(-c5cccs5)c34)CC2)cc1	KCNQ1 block 7, KCNK9 block -13 | KCNK9 block conf 34.5% | Kir2-1 spec inactive | HEK293 Tl ctr inactive
CCOn1c(=O)c(-c2cccs2)[n+]([O-])c2ccccc21	none
COc1ccc(Cc2nn3c(-c4ccccc4Br)nnc3s2)cc1	none
CC1Cc2ccccc2N1C(=O)CO/N=C/c1ccc(OC(F)F)cc1 (stereo not drawn)	none | KCNK9 block conf inactive | Kir2-1 spec inactive | HEK293 Tl ctr inactive
CCCCc1c(O)nc(SCC(=O)c2ccccc2)n(-c2ccccc2OC)c1=O	KCNK9 block -13 | KCNK9 block conf 51% | Kir2-1 spec inactive | HEK293 Tl ctr 25%
CN(Cc1ccccc1F)c1nc(-c2cccnc2)nc2ccccc12	KCNK9 block -8.2 | KCNK9 block conf 31% | Kir2-1 spec inactive | HEK293 Tl ctr 28%
CCOC(=O)c1c(NC(=O)C(C)Sc2cn(C)c3ccccc23)sc2c1CCC2 (stereo not drawn)	none | KCNK9 block conf inactive | Kir2-1 spec inactive | HEK293 Tl ctr inactive
COc1ccc(O)c(C(=O)CC(=O)c2ccccc2)c1	none (no result: KCNK3 block)
O=C(COc1ccc(Br)cc1)NCCCN1CCCC1=O	none (no result: KCNQ1 block, KCNQ1 pot, Kir21 block, KCNK9 block, hERG protect)
COc1ccc(/C=C/C(=O)c2ccccc2)cc1COc1ccc(F)cc1	KCNK9 block -12.8 | KCNK9 block conf 70.0% | Kir2-1 spec 28.5% | HEK293 Tl ctr 55.0%
O=c1c2ccccc2[nH]c(=S)n1CCCN1CCC(Cc2ccccc2)CC1	none | KCNK9 block conf inactive | Kir2-1 spec inactive | HEK293 Tl ctr inactive
O=[n+]1c2c(n([O-])c3cc(F)c(N4CCCC4)cc31)CCC2	none
COC(=O)c1cc(CN2CCN(c3ccccc3C)CC2)ccc1O	none | KCNK9 block conf inactive | Kir2-1 spec inactive | HEK293 Tl ctr inactive
COc1ccc(NC(=O)Nc2cccc3c2O[C@H](CN(C)S(=O)(=O)c2cn(C)cn2)[C@@H](C)CN([C@H](C)CO)C3=O)cc1	none (no result: KCNQ1 block, KCNQ1 pot, Kir21 block, KCNK9 block, hERG protect)
CCOC(=O)c1c(NC(=O)CSc2c[nH]c3ccccc23)sc2c1CCC2	none | KCNK9 block conf inactive | Kir2-1 spec inactive | HEK293 Tl ctr inactive
O=C(Nc1ccc2c(c1)OCO2)Nc1ccc2c(c1)OCO2	none
Nc1nc(NCCc2ccccc2)nc(NCc2ccccc2)c1[N+](=O)[O-]	none
CCc1nnc(NS(=O)(=O)c2ccc(NCc3cc(Cl)cc(Cl)c3O)cc2)s1	none | KCNK9 block conf inactive | Kir2-1 spec inactive | HEK293 Tl ctr inactive
CCc1ccc(OCCNC(=O)c2ccccc2SCc2ccccc2)cc1	KCNQ1 block 7 | KCNK9 block conf inactive | Kir2-1 spec inactive | HEK293 Tl ctr 37.0%
N#C/C(=C\c1cn[nH]c1-c1ccccc1)C(=O)NC1CCCCCC1	none | KCNK9 block conf inactive | Kir2-1 spec inactive | HEK293 Tl ctr inactive
O=c1[nH]c(=S)c2[nH]c(=S)n(-c3ccccc3)c2[nH]1	none (no result: KCNQ1 block, KCNQ1 pot, Kir21 block, KCNK9 block, hERG protect)
CCCc1nc(SCC(=O)N2c3ccccc3CC2C)c2c(C)c(C)sc2n1 (stereo not drawn)	none | KCNK9 block conf inactive | Kir2-1 spec inactive | HEK293 Tl ctr inactive
Cc1ccc(-c2csc3ncnc(N4CCN(C(=O)c5ccco5)CC4)c23)cc1	none (no result: KCNQ1 block, KCNQ1 pot, Kir21 block, KCNK9 block, hERG protect)
Cc1ccc(C(=O)c2cc([N+](=O)[O-])ccc2N2CC(C)OC(C)C2)cc1 (stereo not drawn)	none
Cc1c(C(=O)Nc2ccc(-c3nnc4n3CCCCC4)cc2)oc2c1ccc1ccccc12	KCNK9 block -12.1 | KCNK9 block conf inactive | Kir2-1 spec inactive | HEK293 Tl ctr 29.5%
Cc1oc(CC(C)C)cc1C(=O)Nc1cccc2ccccc12	KCNK9 block -9.5 | KCNK9 block conf inactive | Kir2-1 spec inactive | HEK293 Tl ctr 40%
Cc1cccc(-c2noc(CN(C(=O)C34CC5CC(CC(C5)C3)C4)C(C)C)n2)c1	none | KCNK9 block conf inactive | Kir2-1 spec inactive | HEK293 Tl ctr inactive
CCOC(=O)c1cc(C#N)c(N2CCCC2)nc1-c1ccccc1	none
CCOCCCNC(=S)N1CCCN(c2nc3cc(C)ccc3cc2C#N)CC1	none | KCNK9 block conf inactive | Kir2-1 spec inactive | HEK293 Tl ctr inactive
CCC(C)C(=O)Nc1nc(C)c(-c2csc(Nc3cc(OC)ccc3OC)n2)s1 (stereo not drawn)	KCNK9 block -10.9 | KCNK9 block conf 40.5% | Kir2-1 spec inactive | HEK293 Tl ctr 27.0%
CCOC(=O)c1cnc2ccc(OC)cc2c1NCc1ccccc1	none | KCNK9 block conf inactive | Kir2-1 spec inactive | HEK293 Tl ctr inactive
O=C(NCCOc1ccc(Cl)cc1)c1ccc2ccccc2n1	none | KCNK9 block conf inactive | Kir2-1 spec inactive | HEK293 Tl ctr inactive
O=C(O)C(Cc1ccccc1)N1C(=O)/C(=C/c2ccccc2)SC1=S (stereo not drawn)	none | KCNK9 block conf inactive | Kir2-1 spec inactive | HEK293 Tl ctr inactive
CCC1(CC)SC(N)=NC1=O	none (no result: KCNQ1 block, KCNQ1 pot, Kir21 block, KCNK9 block, hERG protect)
Cc1ccc(CN2CCCN(Cc3ccc(F)cc3Cl)S2(=O)=O)cc1	none
O=C(Nc1cccc(-c2nc3ccccc3s2)c1)c1cccs1	KCNK9 block -10 | KCNK9 block conf 49% | Kir2-1 spec inactive | HEK293 Tl ctr 26%
